Results filed as inconclusive are left out. The source made the active and inactive calls.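 Rule for the calls, unless noted: active = viability at or below 27.92% in each of two runs, the all-compound median minus 4 SD; inconclusive = no clear call, values can overlap the other calls; inactive = the rest.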
Legend:
[1] = OD615 S. cerevisiae growth inhibition, permissive medium, pilot counter-assay, permissive growth control for S. cerevisiae lifespan shortening project (AID 705;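 active = growth inhibition above 25% in both replicates, a cutoff set 3 SD above the mean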); settings: OD615, 24 h, at 10 µM, stronger effect = higher value
In short: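 System: Engineered DeaD yeast | Buffer or medium: SC raffinose/galactose permissive medium | Doses: 10 µM single dose, 0.25% DMSO | Times: 24 h exposure, 30 °C | Measured by: OD615 turbidity read | Read-out: Yeast growth inhibition indicated by reduced 24 h OD615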

[2] = Restrictive medium S. cerevisiae growth inhibition, OD615, pilot screen of yeast lifespan reduction project, restrictive growth control (AID 706;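 active = growth inhibition above a set limit, 3 SD over mean compound inhibition, in both replicates, cut at about 43% in these data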;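 note: modified DeaD lifespan yeast strain shifted to restrictive glucose medium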); settings: OD615, 48 h, at 10 µM, stronger effect = higher value
In short: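 Assay system: engineered S. cerevisiae DeaD strain; Buffer or medium: CSMM-D glucose medium; Dosing: 10 µM compound, 0.25% DMSO; Times: cell pre-growth 4 h, compound exposure 48 h, 30 °C; Detection: absorbance (optical density) measured at 615 nm.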

[3] = viability gain of MRP-1-high H69AR cells under doxorubicin, pilot screen, MRP-1 activator project, CellTiter-Glo, duplicate (AID 807;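 active = viability increase at or above a cutoff of the median across tested compounds plus 3 SD, cut at about 8.5% in these data, passing the limit was not always enough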;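 note: compound pretreatment 18-22 h then 72 h combined with doxorubicin; 0% = doxorubicin alone and 100% = vehicle without doxorubicin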); settings: H69AR viability with doxorubicin, CellTiter-Glo luminescence; at 10 µM; stronger effect = higher value
[4] = growth suppression of beta-catenin knockout HCT116, pilot screen, human colon tumor cells (AID 823;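 active = cell viability at or below a set limit in both duplicate runs, the limit being the all-compound median minus 4 SD, cut at about 23% in these data, passing the limit was not always enough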;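 note: 0% = wells killed by 20 µM Hyamine and 100% = untreated DMSO cell wells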); settings: CellTiter-Glo, 60 h, at 10 µM, stronger effect = lower value
[5] = growth suppression of PTEN-deleted HCT116, pilot screen, cell-based, HCT116 clonal line, CellTiter-Glo (AID 824); settings: 60 h, at 10 µM, stronger effect = lower value;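 note: 0% = 20 µM Hyamine control and 100% = vehicle cell control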
[6] = inhibitors of the yeast RAM network, pilot screen, dse1pr::URA3 reporter, 5-FOA selection (AID 869;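 active = inhibition over a set limit, the all-compound mean plus 3 SD, in both replicate runs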;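 note: 0% = DMSO wells with no growth and 100% = 10 µM 1-NA-PP1 with full growth; RAM network block rescues cells from 5-FOA so hits raise OD615 growth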); settings: S. cerevisiae dse1pr::URA3 5-FOA growth, OD615, 2 d; at 10 µM; stronger effect = higher value; strain carries analog-sensitive mutant Cbk1 kinase
[7] = RAM signaling pathway blockade in yeast – S. cerevisiae, Pdr1DBD-CYC8 efflux-inhibited sensitized strain, primary screen (AID 1298;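 active = RAM network inhibition above 8.4% in each of two replicates, 3 SD over the compound average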;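 note: 0% = DMSO untreated cells without growth and 100% = 10 µM 1-NA-PP1 full growth; higher means more yeast growth rescued from 5-FOA killing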); settings: S. cerevisiae cbk1-as DSE1-URA3 strain, 5-FOA growth OD615, 2 d; at 50 µM; stronger effect = higher value

CS(=O)(=O)N(CC(=O)NCc1ccco1)c1cc(C(F)(F)F)ccc1Cl
inactive: growth inhibition [1] 0.43% | growth inhibition [2] -4.23% | viability increase [3] -3.09% | viability [4] 99% | viability [5] 92.8% | inhibition [6] 0.68% | RAM network inhibition [7] 2.65%

CC12CN3CC(C)(CN(C1)C3c1ccc3ccccc3c1O)C2=O (configuration not stated)
inactive: growth inhibition [1] -10.8% | growth inhibition [2] -19.3% | viability increase [3] -0.54% | viability [4] 101% | viability [5] 100% | inhibition [6] -0.515% | RAM network inhibition [7] -0.68%

COCCNC(=O)CN1C(=O)CC(C)(C)S(=O)(=O)c2ccccc21
inactive: growth inhibition [1] -2.02% | growth inhibition [2] -10.2% | viability increase [3] 1.42% | viability [4] 109% | viability [5] 101% | inhibition [6] 0.31% | RAM network inhibition [7] -0.36%

O=C(NC1CCCC1)C(c1ccc(Cl)cc1)N1CCOCC1 (configuration not stated)
inactive: growth inhibition [1] -10.9% | growth inhibition [2] -6.79% | viability increase [3] 1.37% | viability [4] 98.8% | viability [5] 93% | inhibition [6] 1.98% | RAM network inhibition [7] 2.55%

O=C(c1ccc(S(=O)(=O)N2CCCC2)cc1)N1CCCc2ccccc21
inactive: growth inhibition [1] -17.6% | growth inhibition [2] -13.7% | viability increase [3] -4.87% | viability [4] 95.1% | viability [5] 92.4% | inhibition [6] 0.11% | RAM network inhibition [7] 1.2%

CC(C)N(Cc1nc(-c2ccc(Cl)cc2)no1)C(=O)CCCN1C(=O)c2ccccc2C1=O
inactive: growth inhibition [1] -14.4% | growth inhibition [2] -15.6% | viability increase [3] 5.41% | viability [4] 104% | viability [5] 91.6% | inhibition [6] 1.4% | RAM network inhibition [7] 6.24%

O=C(Cn1cnc2c(cnn2-c2ccc(F)cc2)c1=O)NCCc1ccccc1
inactive: growth inhibition [1] -1.94% | growth inhibition [2] -1.9% | viability increase [3] 1.69% | viability [4] 97.6% | viability [5] 95.7% | inhibition [6] 3.04% | RAM network inhibition [7] 6.6%

Cc1cc(OCCN2CCCC2)ccc1C(C)C
inactive: growth inhibition [1] -4.67% | growth inhibition [2] -1.01% | viability increase [3] -1.29% | viability [4] 89.1% | viability [5] 91.3% | inhibition [6] 2.1% | RAM network inhibition [7] 8.59%

CCNc1nc(OCCNS(=O)(=O)c2cc(C)ccc2C)nc(N(C)C)n1
inactive: growth inhibition [1] -7.45% | growth inhibition [2] -11.1% | viability increase [3] -0.92% | viability [4] 78.7% | viability [5] 78.8% | inhibition [6] 0.025% | RAM network inhibition [7] -0.63%

COCCn1c(SCC(=O)Nc2ccccc2)nc2c1c(=O)[nH]c(=O)n2C
inactive: growth inhibition [1] 1.17% | growth inhibition [2] -4.34% | viability increase [3] 1.21% | viability [4] 102% | viability [5] 95.5% | inhibition [6] 1.67% | RAM network inhibition [7] 1.25%

CC1CN(CCC(=O)Nc2ccc3c(c2)CCC3)CC(C)O1 (configuration not stated)
inactive: growth inhibition [1] -3.75% | growth inhibition [2] -3.82% | viability increase [3] -0.55% | viability [4] 97.5% | viability [5] 93% | inhibition [6] 0.995% | RAM network inhibition [7] 6.16%

C=CCn1c(-c2ccc(N)cc2)nc2ccccc21
inactive: growth inhibition [1] -6.82% | growth inhibition [2] 3.25% | viability increase [3] -3.72% | viability [4] 93.3% | viability [5] 80.1% | inhibition [6] 1.5% | RAM network inhibition [7] 1.23%

CCC(=O)Nc1nnc(-c2ccc(OC)cc2)o1
inactive: growth inhibition [1] -8.21% | growth inhibition [2] -11.8% | viability increase [3] -1.1% | viability [4] 103% | viability [5] 98.4% | inhibition [6] 1.01% | RAM network inhibition [7] -0.04%

O=C(CSc1cn(CCNC(=O)c2ccccc2)c2ccccc12)NCc1ccco1
inactive: growth inhibition [1] -4.76% | growth inhibition [2] -10.4% | viability increase [3] -5.29% | viability [4] 84.1% | viability [5] 84.3% | inhibition [6] 0.64% | RAM network inhibition [7] 5.98%

CCc1ccc(C(=O)NCc2cccs2)s1
inactive: growth inhibition [1] -5.71% | growth inhibition [2] 4.03% | viability increase [3] 1.53% | viability [4] 104% | viability [5] 97.1% | inhibition [6] 0.715% | RAM network inhibition [7] -1.7%

CCc1ccccc1NC(=O)c1cc2sccc2n1C
inactive: growth inhibition [1] -8.19% | growth inhibition [2] 0.86% | viability increase [3] 1.11% | viability [4] 90.4% | viability [5] 80.3% | inhibition [6] 0.28% | RAM network inhibition [7] 4.98%

Cn1c(C(=O)NCCCN2CCN(c3cccc(Cl)c3)CC2)cc2c(=O)n(C)c3ccccc3c21
inactive: growth inhibition [1] -2.52% | growth inhibition [2] -0.835% | viability increase [3] -2.92% | viability [4] 59.9% | viability [5] 59% | inhibition [6] -0.02% | RAM network inhibition [7] 7.94%

O=C(O)CCCCCN1C(=O)C(=O)/C(=C(/O)c2ccccc2)C1c1ccccc1 (configuration not stated)
inactive: growth inhibition [1] -21.2% | growth inhibition [2] -18.6% | viability increase [3] 0.21% | viability [4] 100% | viability [5] 103% | inhibition [6] 3.47% | RAM network inhibition [7] 2.1%

C=CCSC1=NC(N)=C(C#N)C2(CCCCC2)C1C(N)=O (configuration not stated)
inactive: growth inhibition [1] -4.98% | growth inhibition [2] 2.22% | viability increase [3] -1.39% | viability [4] 92.5% | viability [5] 96.6% | inhibition [6] 0.77% | RAM network inhibition [7] 2.04%

O=C(CSc1nc2c(cnn2-c2ccc(F)cc2)c(=O)[nH]1)N1CCOCC1
inactive: growth inhibition [1] -14.2% | growth inhibition [2] -19.8% | viability increase [3] -3.32% | viability [4] 96.7% | viability [5] 91.4% | inhibition [6] 3.16% | RAM network inhibition [7] 6.85%

COc1ccc(S(=O)(=O)N2CCN(CCO)CC2)cc1-c1nnc2c3ccccc3c(C)nn12
inactive: growth inhibition [1] -4.39% | growth inhibition [2] -6.93% | viability increase [3] -0.85% | viability [4] 101% | viability [5] 101% | inhibition [6] 1.31% | RAM network inhibition [7] 0.95%

COc1ccc(OC)c(C2CC(=O)c3c([nH]c(C(=O)OC(C)C)c3C)C2)c1 (configuration not stated)
active: viability [4] 15.2% | viability [5] 14.8%
inactive: growth inhibition [1] -9.82% | growth inhibition [2] -21.9% | viability increase [3] -7.46% | inhibition [6] 1.69% | RAM network inhibition [7] 0.97%

O=C(CSCC(=O)N1CCOCC1)Nc1nc(-c2ccc3c(c2)OCO3)cs1
inactive: growth inhibition [1] -15% | growth inhibition [2] -3.92% | viability increase [3] -3.99% | viability [4] 100% | viability [5] 97.3% | inhibition [6] 0.47% | RAM network inhibition [7] 6.38%

CCOC(=O)c1oc2cc(O)c(CC)cc2c(=O)c1-c1ccc2c(c1)OCCO2
inactive: growth inhibition [1] -22.8% | growth inhibition [2] -16.3% | viability increase [3] -2.23% | viability [4] 101% | viability [5] 91.7% | inhibition [6] 3% | RAM network inhibition [7] 5.4%

COc1ccc(C(=O)NCC(c2cccnc2)N2CCN(c3ccccc3)CC2)cc1OC (configuration not stated)
inactive: growth inhibition [1] -5.73% | growth inhibition [2] 0.095% | viability increase [3] -2.1% | viability [4] 97.6% | viability [5] 93.1% | inhibition [6] 1.5% | RAM network inhibition [7] 2.74%

Cc1ccc(O)c(-c2cc(C(F)(F)C(F)F)nc(-c3ccccc3)n2)c1
inactive: growth inhibition [1] -21.9% | growth inhibition [2] -10.4% | viability increase [3] -5.33% | viability [4] 66.7% | viability [5] 73% | inhibition [6] 2.58% | RAM network inhibition [7] 7.06%

O=c1c2ccccc2ncn1-c1ccc2c(c1)OCCO2
inactive: growth inhibition [1] -2.29% | growth inhibition [2] -19.6% | viability increase [3] -0.34% | viability [4] 101% | viability [5] 94% | inhibition [6] 0.6% | RAM network inhibition [7] 0.78%

O=C(NO)c1ccc(C(=O)N(C2CCCCC2)C2CCCCC2)cc1
inactive: growth inhibition [1] -0.05% | growth inhibition [2] 5.84% | viability increase [3] -5.78% | viability [5] 36.1% | inhibition [6] 0.64% | RAM network inhibition [7] -1.08%
active: viability [4] 17.2%

CC(C)OC(=O)CSc1nnc(-c2ccc(Cl)cc2)n1N
inactive: growth inhibition [1] -3.53% | growth inhibition [2] -8.84% | viability increase [3] -0.58% | viability [4] 97.2% | viability [5] 95.7% | inhibition [6] 2.38% | RAM network inhibition [7] 5.48%

O=C(O)CC1(Cc2nc(-c3cccs3)no2)CCCC1
inactive: growth inhibition [1] 5.79% | growth inhibition [2] 0.06% | viability increase [3] 0.13% | viability [4] 96.1% | viability [5] 94.6% | inhibition [6] 0.35% | RAM network inhibition [7] -0.58%

COc1ccc(-c2nc(CS(=O)CC(=O)N3CCc4ccccc4C3)c(C)o2)cc1 (configuration not stated)
inactive: growth inhibition [1] 2.66% | growth inhibition [2] 32.7% | viability increase [3] -2.66% | viability [4] 85.6% | viability [5] 88.8% | inhibition [6] 1.13% | RAM network inhibition [7] 3.48%

Cc1nc2scc(-c3cccs3)c2c(=O)o1
inactive: growth inhibition [1] -24% | growth inhibition [2] 14.4% | viability increase [3] -1.96% | viability [4] 95.8% | viability [5] 98.7% | inhibition [6] 1.73% | RAM network inhibition [7] 3.15%

Cc1[nH]c2ccccc2c1Cc1nnc(SCC(N)=O)o1
inactive: growth inhibition [1] 5.65% | growth inhibition [2] -5.42% | viability increase [3] -0.41% | viability [4] 100% | viability [5] 102% | inhibition [6] 1.88% | RAM network inhibition [7] 1.36%

C=CCn1c(C)c(C(C)=O)c(SC)nc1=S
inactive: growth inhibition [1] -2.37% | growth inhibition [2] 17.1% | viability increase [3] -1.99% | viability [4] 101% | viability [5] 99.8% | inhibition [6] 0.34% | RAM network inhibition [7] 5.32%

CCC(C)NC(=O)CCCCCn1c(=O)[nH]c2cc(OC)c(OC)cc2c1=O (configuration not stated)
inactive: growth inhibition [1] -18.5% | growth inhibition [2] -7.55% | viability increase [3] -2.36% | viability [4] 88% | viability [5] 93% | inhibition [6] 0.065% | RAM network inhibition [7] 2.96%

O=C1CC(c2ccco2)Sc2nc3ccccc3n21 (configuration not stated)
inactive: growth inhibition [1] -10.5% | growth inhibition [2] 13.4% | viability increase [3] -3.98% | viability [4] 67.2% | viability [5] 80.3% | inhibition [6] 0.365% | RAM network inhibition [7] 1.62%

Reference: PubChem BioAssay
